# MT1-MMP act inh = blockers of MT1-MMP proenzyme processing, primary screen, HT1080 RFP-PRO-GFP cells, GFP/RFP fluorescence; AID 651647, 2012; Matrix metalloproteinase-14 (Homo sapiens), P50281; GFP/RFP ratio fluorescence, overnight; percent of plate control window, DMSO zero; GFP/RFP ratio change, % at 20 µM; hit rate 0.061% among 360,000;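 active = GFP/RFP ratio change of at least 30% with cell ATP level not reduced by more than half and red fluorescence within 50% of control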
#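 Read-out: GFP/RFP fluorescence ratio; Test system: RFP-PRO-GFP reporter HT1080 cells; Compound dosing: single-point 20 µM compound, 1% DMSO; Times: overnight compound exposure at 37 °C.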
# DAGLB inh = DAGLB lipase inhibitors, primary screen, biochemical, fluorescence, HTS | HEK293T DAGLB membrane lysate, EnzChek fluorogenic substrate | inhibition, % at 5.17 µM | hit rate 0.059% among 340,000 | AID 504411, 2011; in the data active = inhibition above about 34%;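 note: 0% = enzyme with vehicle and 100% = wells lacking enzyme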
# Target sequence (Q8NCG7 whole entry, looked up): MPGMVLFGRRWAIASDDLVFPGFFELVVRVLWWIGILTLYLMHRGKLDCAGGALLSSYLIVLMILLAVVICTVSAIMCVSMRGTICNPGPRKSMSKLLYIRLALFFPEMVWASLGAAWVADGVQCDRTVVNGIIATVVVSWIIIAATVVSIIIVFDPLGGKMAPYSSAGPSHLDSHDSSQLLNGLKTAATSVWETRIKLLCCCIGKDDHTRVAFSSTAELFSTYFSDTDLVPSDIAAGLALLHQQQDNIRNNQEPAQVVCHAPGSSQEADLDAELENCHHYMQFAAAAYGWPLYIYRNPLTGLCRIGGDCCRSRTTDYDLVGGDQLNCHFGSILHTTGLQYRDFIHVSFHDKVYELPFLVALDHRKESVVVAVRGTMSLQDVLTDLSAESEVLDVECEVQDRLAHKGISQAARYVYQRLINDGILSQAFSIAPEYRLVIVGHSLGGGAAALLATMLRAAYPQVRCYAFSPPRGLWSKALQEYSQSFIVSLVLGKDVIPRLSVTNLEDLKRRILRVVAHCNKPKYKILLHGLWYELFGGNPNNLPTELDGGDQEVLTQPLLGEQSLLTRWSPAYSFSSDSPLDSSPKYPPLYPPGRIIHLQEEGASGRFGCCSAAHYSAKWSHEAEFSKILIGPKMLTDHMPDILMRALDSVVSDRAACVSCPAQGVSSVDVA
# SKN-1 block = suppressors of acrylamide-induced Pgst-4::GFP reporter in worms, primary screen, SKN-1 inhibitor project, whole organism, uHTS, GFP/RFP fluorescence ratio, strain VP596 | hit rate 0.49% among 360,000 | AID 624304, 2012 | C. elegans VP596 Pgst-4::GFP/RFP ratio, 24 h | inhibition, % at 21.8 µM;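 active = interference check ratio from 0.5 to 1.5 plus GFP to RFP signal ratio inhibition reaching or exceeding a fixed threshold, cut at about 30% in these data, passing the limit was not always enough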
# Ecoli rRNA inh = reduced GFP signal of wild-type E. coli, primary screen, bacterial rRNA inhibitor project, GFP/RFP fluorescence, OD600, single point; E. coli WT GFP vs humanized-ribosome RFP mutants, 24 h; hits give low values; DMSO median 0, no signal -100; hit rate 1.6% among 350,000; GFP signal change (wild-type ribosome), % (no concentration beside the values);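 active = significant combined selectivity score with lowered wild-type GFP, culture density cut under 30%, mutant RFP and density less affected; inactive = any of these conditions unmet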
# Cneo AK release = Cryptococcus neoformans cell lysis inducers, primary screen, AK release luminescence, single concentration; C. neoformans lysis, adenylate kinase release luminescence, 4 h; normalised: neutral wells 0, clomiphene wells 100; lysis activity, % at 15 µM; hit rate 0.2% among 360,000; AID 651654, 2012;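 active = mean lysis activity across replicates of at least 80%, whatever share of replicates individually reach that level; inactive = mean lysis activity below 80%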
#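 Schedule: static 4 h at 37 °C with compound, 1 h detection; system: C. neoformans cells; benchmarks: Clomiphene as positive control; buffer or medium: fresh YPD medium; measure: luminescence rise reflecting yeast cell lysis; measured by: luminescent adenylate kinase detection reagent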
# hiPSC survival = enhancers of single-cell hiPSC survival, primary screen, ATPlite luminescence; AID 602274, 2012; hit rate 0.044% among 360,000; 100% = ROCK inhibitor wells, 0% = DMSO; survival enhancement, % at 20 µM; in the data active = survival enhancement above about 18%;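 note: cells exposed to compounds for 16 hours before the ATP read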
# The depositor's hits bear a star; · = no result shown; ! = not confirmed by another sample. Rows were chosen to be rich in hits. Some 1.8% of all compounds tested hit in one or more screens of this group.
SMILES,MT1-MMP act inh,DAGLB inh,SKN-1 block,Ecoli rRNA inh,Cneo AK release,hiPSC survival
Cc1ccc(S(=O)(=O)N2[C@@H](c3ccccc3F)C(C(=O)O)=CC[C@H]2c2ccc3c(c2)OCO3)cc1,-6,2,20,-21*,2,0
CC(=O)c1ccc(Nc2ccc([N+](=O)[O-])c3nonc23)cc1,-23,9,15,-8,2,4
O=C(Nc1cccc2cccnc12)c1ccccc1Br,1,-9,5,-25*,·,-1
Nc1ccc(Sc2nc3ccccc3[nH]2)cc1,0,-1,-17,-22*,·,0
COc1ccccc1/C=C/C(=O)NC(=S)N(C)C1CCCCC1,-5,-7,-3,-24*,1,0
Cc1nc2ccccc2c2c1CC(C(C)(Cl)Br)O2 (stereo not drawn),1,-2,13,-30*,·,0
O=C(Nc1ccccc1)Nc1sccc1-c1nc2ccccc2s1,4,·,23,-21*,0,-1
Cc1ccc(Cn2ccsc2=NC(=O)COC(=O)c2ccc(O)cc2O)cc1,-2,-2,15,-26*,-13,0
O=C(Nc1cccc2ccccc12)N1N=CCC1c1ccccc1 (stereo not drawn),0,·,10,-28*,0,-1
Cc1ccc(SCC(=O)Nc2ccc(S(=O)(=O)Nc3nccs3)cc2)cc1,0,0,5,-37*,·,-1
CCCC(=O)Nc1ccc2c(c1)C(=O)N(C)C[C@H](OC)[C@@H](C)CN(C(=O)CC)[C@H](C)CO2,·,·,·,0,·,·
N/C(=N\OC(=O)CC(c1ccccc1)c1ccccc1)c1cccnc1,-1,-2,14,-20*,·,4
CN(C)CCCNC(=O)C[C@@H]1CC[C@@H]2[C@H](COC[C@H](O)CN2S(=O)(=O)c2ccc(Cl)cc2)O1,·,·,·,0,-1,·
CCCNC(=O)N1CC2(CCN(S(=O)(=O)CC)CC2)c2c(n(C)c3cc(OC)ccc23)[C@@H]1CO,·,·,·,-2,·,·
Nc1cccn2c(-c3ccc(Cl)c(Cl)c3)cnc12,-25,2,10,-26*,·,-1
Cc1cc(OCC(O)CN2CCN(C)CC2)ccc1C(C)C (stereo not drawn),2,-2,36*!,23,-2,2
Cn1nc(C(C)(C)C)c([N+](=O)[O-])c1C(=O)Nc1ccc(Br)cc1,-2,-7,-12,-26*,·,0
CC1CCCN(c2nc(N(C)c3ccccc3)nc(N)c2[N+](=O)[O-])C1 (stereo not drawn),-1,-13,9,-17*,·,1
CCCCc1c(O)nc(SCC(=O)N2CCOCC2)n(-c2ccc(C)cc2)c1=O,2,0,34,4,-1,4
CN(C)CCCNC(=O)C[C@H]1CC[C@H](NS(=O)(=O)c2ccccc2)[C@@H](CO)O1,·,·,·,3,6,·
CC(C)(C)NC(=O)NC(=O)C[n+]1ccc(Cc2ccc([N+](=O)[O-])cc2)cc1,0,0,3,-14*,1,0
N#Cc1ccc(-c2ccc3c(c2)[C@@H]2[C@@H](CCN2C(=O)Cc2ccccc2)[C@@H](CO)N3)cc1,·,·,·,9,89*,·
O=S(=O)(Nc1nc2ccccc2nc1NCC1CCCO1)c1cc(Cl)ccc1Cl (stereo not drawn),5,7,11,-27*,·,0
COCC(C)n1c(C)cc(C(=O)COC(=O)CCc2nc3ccccc3c(=O)[nH]2)c1C (stereo not drawn),5,0,-5,-17,2,0
CC(C)NC(=O)Nc1ccc2c(c1)C(=O)N([C@H](C)CO)C[C@@H](C)[C@H](CN(C)CC1CC1)OCCCC[C@@H](C)O2,·,·,·,-2,·,·
SMILES,MT1-MMP act inh,DAGLB inh,SKN-1 block,Ecoli rRNA inh,Cneo AK release,hiPSC survival
CCC(C)Oc1cc(-c2ccnc(Nc3cccc(Cl)c3)n2)ccn1 (stereo not drawn),-18,-6,17,18,-2,0
Cc1cccc[n+]1CC(=O)Nc1ccc([N+](=O)[O-])cc1Cl,4,-2,-23,·,-1,1
O=C(NCCO)c1cc2c([nH]c3ccccc32)c(-c2ccc(F)cc2)n1,-1,-4,-3,-25,1,0
C[C@H](CO)N1C[C@H](C)[C@@H](CN(C)S(=O)(=O)c2ccccc2)Oc2ccc(NS(=O)(=O)c3ccc(F)cc3)cc2CC1=O,·,·,·,-5,-1,·
C[C@H]1CN([C@@H](C)CO)C(=O)c2cccc(NC(=O)C3CCCCC3)c2O[C@H]1CN(C)S(=O)(=O)c1ccc(F)cc1,·,·,·,-5,4,·
N#CC1=C(Nc2ccccc2Cl)SC(c2ccccc2O)NC1=O (stereo not drawn),-1,8,2,-27*,-1,0
O=[N+]([O-])c1ccc(Nc2ccc(Cl)cc2)nc1,3,·,39*,-24,·,2
CCn1c(SCc2nc(-c3ccc(OC)c(OC)c3)no2)nnc1-c1cccs1,-1,-1,-2,-32*,1,-1
COc1cccc(-c2ccc(SCC(=O)c3ccccc3)nn2)c1,-2,-5,-7,-27*,·,0
C[C@@H]1CN([C@@H](C)CO)C(=O)c2cc(NS(=O)(=O)c3cn(C)cn3)ccc2O[C@@H](C)CCCCO[C@@H]1CN(C)C(=O)c1ccncc1,·,·,·,2,-2,·
O=C(CN1C(=O)NC2(CCc3ccccc32)C1=O)c1ccc(Br)cc1 (stereo not drawn),3,-4,-4,-24,1,0
CCOc1ccccc1NC(=O)c1c(NC(=O)CCC(=O)O)sc2c1CCCCC2,-29,4,6,-19,·,1
CO[C@H]1CN(C)C(=O)c2ccc(NC(=O)c3ccc(F)cc3)cc2OC[C@H](C)N(C(=O)CN(C)C)C[C@@H]1C,·,·,·,0,·,·
CCC(C)(C)n1nnnc1C(c1cccnc1)N1CCC(Cc2ccccc2)CC1 (stereo not drawn),3,-3,-12,-33*,·,0
O=S(=O)(NCCC1CC1(Cl)Cl)c1ccc(Cl)cc1 (stereo not drawn),2,-5,15,-48*,·,1
N=c1c2c3c(sc2ncn1Nc1ccccc1)CCC3,2,·,-8,-17*,1,-1
O=C(N[C@@H]1C=C[C@H](CC(=O)N2CCc3ccccc3C2)O[C@@H]1CO)C1CCOCC1,·,·,·,5,·,·
O=C(NN1C(=O)/C(=C/c2cccs2)SC1=S)c1ccncc1,1,4,13,-29*,·,2
O=C(NCc1ccncn1)[C@H]1[C@H](CO)[C@H]2Cn3c(ccc(-c4cccc(F)c4)c3=O)[C@H]2N1CC1CC1,·,·,·,-1,-1,·
CC1CCc2c(sc(NC(=O)CSc3ncn[nH]3)c2C#N)C1 (stereo not drawn),-2,-1,11,-19*,-5,0
COc1cc(C2Nc3cccc4cccc(c34)N2)ccc1OC(C)=O,31*,3,-18,·,-1,-5
CCOC(=O)C1CCN(C2=NC(=O)/C(=C/c3ccccc3OC)S2)CC1,-4,0,14,-24*,1,-1
